Hits are enriched below; roughly 2% of the tested compounds scored in any of these assays.
HKDC1 inh – HKDC1 hexokinase inhibitors, primary screen, biochemical, fluorescence, uHTS | Q2TB90 | recombinant HKDC1, G6PDH/diaphorase resazurin coupled fluorescence | actives 0.16% (n = 340,000) | inhibition, % at 20 µM;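 active means inhibition above about 35% when tested at 20 µM, limit read from the data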
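Incubation: 90 min at room temperature in dark / Material: recombinant HKDC1 (HK5) hexokinase enzyme, produced in-house / Quantity: enzyme 5 µg/mL final / Compound: one dose of 20 µM, 1% DMSO / Reagent: glucose and ATP substrates / Buffer or medium: Tris pH 8.0 buffer with MgCl2, Tween-20, BSA, BME / Technique: resorufin fluorescence at 613 nm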
VIM-2 inh – VIM-2 metallo-beta-lactamase inhibitors, primary screen, biochemical, epi-absorbance readout, Pseudomonas aeruginosa enzyme | purified VIM-2, nitrocefin hydrolysis, epi-absorbance fluorescence | inhibition, % at 5.6 µM | actives 0.89% (n = 290,000);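 active means inhibition above the mean of all tested compounds plus 3 SD, cutoff set per screening run, cut at about 7.5% in these data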;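 further: red hydrolysis product quenches plate fluorescence so inhibitors raise well fluorescence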
ATG4B inhibitor – ATG4B protease inhibitors, primary screen, biochemical, fluorescence, uHTS. Cysteine protease ATG4B (Homo sapiens), Q9Y4P1. ATG4B cleavage of LC3-PLA2, NBD-HPC fluorescence, 1 h. inhibition, % at 8.33 µM. actives 0.51% (n = 340,000). AID 504462, 2011; in the data active means inhibition above about 40%
beta cell repl – inducers of MIN6 beta-cell proliferation, primary screen, ATP luminescence, uHTS; actives 0.29% (n = 330,000); proliferation, % at 10 µM; AID 2380, 2010; MIN6 cells proliferation, ATPlite luminescence, 48 h; cells starved in 0.2% serum; 100% = growth in 10% serum;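 active means compounds whose signal lies at least 3.5 SD above the mean of all wells on their plate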
IMP-1 inh – IMP-1 metallo-beta-lactamase inhibitors, primary screen, biochemical, epi-absorbance readout, Pseudomonas aeruginosa enzyme | actives 0.45% (n = 290,000) | purified IMP-1, nitrocefin hydrolysis, epi-absorbance fluorescence | inhibition, % at 5.6 µM | metallo-beta-lactamase IMP-1 (Pseudomonas aeruginosa);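 active means inhibition above the mean plus 3 SD of all compounds in the same screening run, cut at about 4.5% in these data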
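System: Purified IMP-1 | Read-out basis: Percent enzyme inhibition | Controls: IMP-1 with DMSO as 0%, enzyme-free DMSO as 100% | Replicates: One well per compound | Doses: 5.6 µM nominal single concentration | Detection: Epi-absorbance fluorescence, 480 nm excitation, 530 nm emission | Incubation: 25 °C, 15 min preincubation, 25 min reaction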
PvdQ inh – P. aeruginosa PvdQ acylase inhibitors, primary screen, biochemical, fluorescence, plate reader and imaging, single point. inhibition, % at 10 µM. purified PvdQ acylase. actives 0.063% (n = 340,000). AID 488965, 2010; in the data active means inhibition above about 30%, passing the limit was not always enough; inconclusive means no clear call, values can overlap the other calls
Large screens that a line does not name were inactive.

CCCCN(CC)CCNC(=O)c1cc2c(-c3ccccc3F)nn(C)c2s1	VIM-2 inh 9.3
O=C(C1CCN(c2ncnc3c2sc2cccc(F)c23)CC1)N1CCOCC1	VIM-2 inh 11
O=C(Cn1c(=O)oc2ccccc21)NC(=O)NCc1ccco1	none
COc1ccc(Cl)cc1NC(=O)CSc1nnc(Cn2c(=O)sc3ccccc32)n1C	none
O=C(CCN1C(=O)/C(=C\C=C\c2ccccc2)SC1=S)Nc1ccccc1C(=O)O	IMP-1 inh 8.1
Cc1[nH]c2ccccc2c1C(=O)COC(=O)c1ccc[n+]([O-])c1	VIM-2 inh 8.9
COc1ccc(N=Cc2c(O)n(-c3cccc(C)n3)c(=O)c3ccccc23)c(OC)c1	none
CC(=O)NCC(=O)OCC(=O)c1ccc(Cl)cc1	none
Nc1c(C(=O)c2ccccc2)sc2nsc(SCCN3CCCC3)c12	VIM-2 inh 8.3
CN1CCN(c2ccc(NC(=O)c3ccc(Oc4ccccc4)cc3)cc2)CC1	VIM-2 inh 8.3
COC(=O)c1sccc1NC(=O)c1cccc(OC)c1	none
CCN=C1S/C(=C\c2ccc(O)c(OCC)c2)C(=O)N1CC	none
CC(Oc1cc2oc(=O)c3c(c2cc1Cl)CCCC3)C(=O)NCC1CCC(C(=O)O)CC1 (stereo not drawn)	none
CCOCCCNC(=O)c1cn(C)c(=O)c2cc(OC)c(OC)cc12	IMP-1 inh 4.7
CCOC(=O)c1ccc2ncc(C(=O)OCC)c(Nc3ccc(N4CCOCC4)cc3)c2c1	none
COc1ccccc1CCC(=O)NCCCn1ccc2ccccc21	none
CCOC(=O)c1cnc2c(Cl)c(Cl)ccc2c1NCCN1CCOCC1	VIM-2 inh 7.7
CCOc1ccc(S(=O)(=O)Nc2ccccc2C(=O)N2CCOCC2)cc1	none
Cc1ccc(/C=C2\SC(=S)N(c3cccnc3)C2=O)o1	IMP-1 inh 5.9
Cc1cccc2c3nc4ccccc4nc3n(C)c12	VIM-2 inh 9.7
C/C(=N\NC(N)=S)c1ccc(-n2ccnc2)cc1	VIM-2 inh 10.0
O=C(C1=NN[C@@H]2C(=O)N(c3cccc(F)c3)C(=O)[C@H]12)C(c1ccccc1)c1ccccc1	IMP-1 inh 5.2
COc1cccc(NC(=O)CCC2CCN(C(=O)c3scnc3C)CC2)c1	none
Cc1nc2ccccc2n1CCN1CCOCC1	none
CCOC(=O)C1=C(C)Nc2nc3ccccc3n2C1c1ccc(O)cc1 (stereo not drawn)	IMP-1 inh 29.4
Cc1ccc2nc(C)cc(C(=O)N3CCCC(CO)(Cc4ccccc4C)C3)c2c1 (stereo not drawn)	none
CCCCC(=O)OCc1c(-c2cccc(OC)c2)ncc2ccccc12	none (no result: VIM-2 inh, IMP-1 inh)
Cc1cccc(NC(=O)Cc2ccc(-c3ccccc3)cc2)n1	IMP-1 inh 12
O=c1c(Cl)c(N/N=C/c2ccc(Br)cc2)cnn1-c1ccccc1	none
N#CC(c1ccc(Cl)cc1)c1ncc(C(F)(F)F)cc1Cl (stereo not drawn)	PvdQ inh 57
COc1cc(-c2nn3c(C4CCCCC4)nnc3s2)cc(OC)c1OC	none
